Data taken from ChEMBL document CHEMBL1152861, “Synthesis and serotonin receptor activity of the arylpiperazine alkyl/propoxy derivatives of new azatricycloundecanes” (Eur J Med Chem, 2009).
Calls of active or inactive are those of the source. The rule behind the calls is not given here.

Columns and labels:
[1] = molecular target: 5-hydroxytryptamine receptor 2A (Homo sapiens, UniProt P28223); assay: Displacement of [3H]ketanserin from 5HT2A receptor
[2] = molecular target: T1, 5-hydroxytryptamine receptor 1A (Rattus norvegicus, UniProt P19327); assay: Displacement of [3H]8-OH-DPAT from 5HT1A receptor in rat hippocampal membranes; type: cell membranes, Hippocampus, Membrane
T1 sequence (P19327 whole entry): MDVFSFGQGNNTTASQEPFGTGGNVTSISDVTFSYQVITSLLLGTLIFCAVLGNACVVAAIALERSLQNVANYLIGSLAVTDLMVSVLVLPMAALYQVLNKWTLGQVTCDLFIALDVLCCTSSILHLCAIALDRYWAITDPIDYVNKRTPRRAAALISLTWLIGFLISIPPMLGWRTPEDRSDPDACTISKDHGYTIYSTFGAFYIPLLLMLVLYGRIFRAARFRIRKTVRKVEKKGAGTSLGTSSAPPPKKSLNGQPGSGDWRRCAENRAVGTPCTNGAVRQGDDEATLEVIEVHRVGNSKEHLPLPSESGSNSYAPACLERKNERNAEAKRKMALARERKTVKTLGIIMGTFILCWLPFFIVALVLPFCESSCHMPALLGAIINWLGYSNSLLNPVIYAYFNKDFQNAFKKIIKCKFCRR

Mus musculus [3] = assay: Effect on spontaneous locomotor activity in Albino Swiss mouse administered intraperitoneally dose equivalent to 0.1 of LD50 after 30 mins measured for 60 min by automatic photoresistor actometer
Mus musculus [4] = assay: Neurotoxicity in Albino Swiss mouse administered intraperitoneally dose equivalent to 0.1 of LD50 after 30 mins measured for 1 min by chimney test; type: toxicity, organism-based; settings: in vivo, ip
Method in brief: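 Male Albino Swiss mice (20-24 g), i.p. suspension in 1% Tween 80 at 0.1 mL/10 g body weight, with vehicle controls and 8 mice per group. Tested 30 min post-dose by having mice climb backwards up a plastic tube (3 cm inner diameter, 25 cm long). Failing three tasks within 60 s scored as motor impairment, reported as % of animals failing.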

Mus musculus [5] = assay: Anxiolytic activity in Albino Swiss mouse assessed as number of punished crossing administered intraperitoneally dose equivalent to 0.1 of LD50 after 30 mins measured for 1 min by four-plate test; type: functional, organism-based
Method in brief: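 Male Albino Swiss mice (20-24 g), 8 per group, received ip compound in 1% Tween 80 (0.1 mL/10 g) at a dose equal to 0.1 of LD50; vehicle controls. Four-plate test 30 min later; punished crossings counted over 1 min.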

Mus musculus [6] = assay: Antidepressive activity in Albino Swiss mouse assessed as total immobility time at 5 mg/kg, ip after 30 mins measured for 4 mins by forced swimming test; type: functional; settings: route intraperitoneal
Method in brief: (§1)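 Forced swimming test in male Albino Swiss mice (20-24 g), 8 per group. Compounds given ip as suspensions in 1% Tween 80, 0.1 mL/10 g, at doses of 0.1-0.00635 of LD50, 30 min before test; imipramine 15 mg/kg ip as reference; controls got vehicle. Mice swam 6 min in a glass cylinder with 15 cm of 25 °C water; total immobility time scored; mean ± SEM.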

[7] = Selectivity ratio of Ki for 5HT2A receptor to Ki for rat 5HT1A receptor
Mus musculus [8] = assay: Antidepressive activity in Albino Swiss mouse assessed as total immobility time at 10 mg/kg, ip after 30 mins measured for 4 mins by forced swimming test; type: functional; settings: route intraperitoneal; method in brief: as §1
Mus musculus [9] = assay: Antidepressive activity in Albino Swiss mouse assessed as total immobility time at 15 mg/kg, ip after 30 mins measured for 4 mins by forced swimming test; type: functional; settings: route intraperitoneal; method in brief: as §1
Mus musculus [10] = assay: Antidepressive activity in Albino Swiss mouse assessed as total immobility time at 1.25 mg/kg, ip after 30 mins measured for 4 mins by forced swimming test; type: functional; settings: route intraperitoneal; method in brief: as §1
Mus musculus [11] = assay: Antidepressive activity in Albino Swiss mouse assessed as total immobility time at 20 mg/kg, ip after 30 mins measured for 4 mins by forced swimming test; type: functional; settings: route intraperitoneal; method in brief: as §1
Mus musculus [12] = assay: Antidepressive activity in Albino Swiss mouse assessed as total immobility time at 2.5 mg/kg, ip after 30 mins measured for 4 mins by forced swimming test; type: functional; settings: route intraperitoneal; method in brief: as §1

Chain of 5-hydroxytryptamine receptor 2A (P28223 whole entry): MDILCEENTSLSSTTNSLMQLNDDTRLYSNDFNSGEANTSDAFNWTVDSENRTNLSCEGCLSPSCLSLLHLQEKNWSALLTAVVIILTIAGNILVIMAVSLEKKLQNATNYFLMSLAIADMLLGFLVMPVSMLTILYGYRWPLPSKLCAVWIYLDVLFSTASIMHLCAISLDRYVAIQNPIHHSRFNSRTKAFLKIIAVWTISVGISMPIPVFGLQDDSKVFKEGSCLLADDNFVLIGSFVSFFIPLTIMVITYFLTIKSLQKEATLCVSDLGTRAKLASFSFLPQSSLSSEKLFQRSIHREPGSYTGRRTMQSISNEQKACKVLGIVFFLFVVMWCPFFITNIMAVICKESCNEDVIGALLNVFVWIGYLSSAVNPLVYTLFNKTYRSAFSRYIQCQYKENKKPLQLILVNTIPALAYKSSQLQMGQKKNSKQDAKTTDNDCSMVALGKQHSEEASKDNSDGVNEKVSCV

Row | Structure (SMILES) | Ki [1] [nM] | Ki [2] [nM] | Activity (Mus musculus [3]) | Activity (Mus musculus [4]) | Activity (Mus musculus [5]) | other results
1 | COc1ccccc1N1CCN(CCCCN2C(=O)C3C4C(=O)CC(C)(CC4C)C3C2=O)CC1 (configuration not stated) | 522 | 25 | inactive | Not Active | inactive | –
2 | COc1ccccc1N1CCN(CCCN2C(=O)C3C4C(C)=CC(OC(C)=O)(CC4C)C3C2=O)CC1 (configuration not stated) | 1020 | 35 | inactive | Not Active | inactive | –
3 | CCOC12CCC(C(=O)C1)C1C(=O)N(CCCCN3CCN(c4ccccc4OC)CC3)C(=O)C12 (configuration not stated) | 2790 | 26 | – | – | – | –
4 | CC1CC2(C)CC(=O)C1C1C(=O)N(OCCCN3CCN(c4ccccc4)CC3)C(=O)C12 (configuration not stated) | 300 | 616 | – | – | – | –
5 | CC(=O)OC12C=C(C)C(C(C)C1)C1C(=O)N(CCCCN3CCN(c4ccc(F)cc4)CC3)C(=O)C12 (configuration not stated) | 170 | 286 | – | – | – | –
6 | COc1ccccc1N1CCN(CCCON2C(=O)C3C4C=CC(OC)(CC4)C3C2=O)CC1 (configuration not stated) | 1390 | 31 | – | – | – | –
7 | COc1ccccc1N1CCN(CCCCN2C(=O)C3C4C(C)=CC(OC(C)=O)(CC4C)C3C2=O)CC1 (configuration not stated) | 737 | 10 | inactive | Not Active | inactive | Time (Mus musculus [6]): 113.8 s; Ratio Ki [7]: 74; Time (Mus musculus [8]): 71.7 s
8 | CC(=O)OC12C=C(C)C(C(C)C1)C1C(=O)N(CCCCN3CCN(c4ncccn4)CC3)C(=O)C12 (configuration not stated) | 6020 | 800 | – | – | – | –
9 | CC(=O)OC12C=C(C)C(C(C)C1)C1C(=O)N(OCCCN3CCN(c4cccc(Cl)c4)CC3)C(=O)C12 (configuration not stated) | 376 | 37 | inactive | Not Active | inactive | –
10 | CC(=O)OC12C=C(C)C(C(C)C1)C1C(=O)N(CCCCN3CCN(Cc4ccccc4)CC3)C(=O)C12 (configuration not stated) | 9720 | 1420 | – | – | – | –
11 | CC(=O)OC12C=C(C)C(C(C)C1)C1C(=O)N(CCCCN3CCN(c4ccccn4)CC3)C(=O)C12 (configuration not stated) | 965 | 97 | inactive | Not Active | inactive | –
12 | CC1CC2(C)CC(=O)C1C1C(=O)N(OCCCN3CCN(c4cccc(Cl)c4)CC3)C(=O)C12 (configuration not stated) | 110 | 92 | inactive | Not Active | inactive | –
13 | CC(=O)OC12C=C(C)C(C(C)C1)C1C(=O)N(CCCCN3CCN(c4ccccc4)CC3)C(=O)C12 (configuration not stated) | 286 | 34 | inactive | Not Active | inactive | –
14 | CC(=O)OC12C=C(C)C(C(C)C1)C1C(=O)N(CCCN3CCN(c4ccccc4)CC3)C(=O)C12 (configuration not stated) | 575 | 294 | – | – | – | –
15 | CC(=O)OC12C=C(C)C(C(C)C1)C1C(=O)N(OCCCN3CCN(c4ccccn4)CC3)C(=O)C12 (configuration not stated) | 1840 | 200 | – | – | – | –
16 | CC(=O)OC12C=C(C)C(C(C)C1)C1C(=O)N(OCCCN3CCN(c4ccccc4)CC3)C(=O)C12 (configuration not stated) | 375 | 115 | inactive | Not Active | inactive | –
17 | CC1CC2(C)CC(=O)C1C1C(=O)N(CCCCN3CCN(c4ncccn4)CC3)C(=O)C12 (configuration not stated) | 3380 | 1520 | – | – | – | –
18 | CC1CC2(C)CC(=O)C1C1C(=O)N(CCCCN3CCN(c4ccc(F)cc4)CC3)C(=O)C12 (configuration not stated) | 102 | 521 | inactive | Not Active | inactive | –
19 | CC1CC2(C)CC(=O)C1C1C(=O)N(CCCCN3CCN(Cc4ccccc4)CC3)C(=O)C12 (configuration not stated) | 2090 | 2730 | – | – | – | –
20 | CN(C)CCCN1c2ccccc2CCc2ccccc21 [IMIPRAMINE] | – | – | – | – | – | Time (Mus musculus [9]): 69.5 s
21 | COc1ccccc1N1CCN(CCCN2C(=O)C3C4C(=O)CC(C)(CC4C)C3C2=O)CC1 (configuration not stated) | 429 | 44 | inactive | Not Active | inactive | –
22 | CC1CC2(C)CC(=O)C1C1C(=O)N(OCCCN3CCN(c4ccccc4F)CC3)C(=O)C12 (configuration not stated) | 910 | 331 | – | – | – | –
23 | COc1ccccc1N1CCN(CCCCN2C(=O)C3C4C(=O)CC(OC(C)=O)(CC4(C)C)C3C2=O)CC1 (configuration not stated) | 770 | 22 | – | – | – | –
24 | COc1ccccc1N1CCN(CCCON2C(=O)C3C4C(=O)CC(C)(CC4C)C3C2=O)CC1 (configuration not stated) | 637 | 124 | inactive | Not Active | inactive | Time (Mus musculus [6]): 63.5 s; Time (Mus musculus [10]): 123.7 s; Time (Mus musculus [11]): 29.4 s; Time (Mus musculus [12]): 83.5 s; Time (Mus musculus [8]): 31.2 s
25 | CC1CC2(C)CC(=O)C1C1C(=O)N(CCCCN3CCN(c4ccccn4)CC3)C(=O)C12 (configuration not stated) | 577 | 202 | – | – | – | –
26 | CC1CC2(C)CC(=O)C1C1C(=O)N(CCCCN3CCN(c4ccccc4)CC3)C(=O)C12 (configuration not stated) | 181 | 50 | inactive | Not Active | inactive | –
27 | CC1CC2(C)CC(=O)C1C1C(=O)N(CCCN3CCN(c4ccccc4)CC3)C(=O)C12 (configuration not stated) | 292 | 344 | – | – | – | –
28 | CC(=O)OC12C=C(C)C(C(C)C1)C1C(=O)N(OCCCN3CCN(c4ccccc4F)CC3)C(=O)C12 (configuration not stated) | 1070 | 80 | inactive | Not Active | inactive | Time (Mus musculus [6]): 48.3 s; Time (Mus musculus [10]): 114.3 s; Time (Mus musculus [11]): 18.4 s; Time (Mus musculus [12]): 56.8 s; Time (Mus musculus [8]): 27.5 s
29 | COc1ccccc1N1CCN(CCCON2C(=O)C3C4C(C)=CC(OC(C)=O)(CC4C)C3C2=O)CC1 (configuration not stated) | 681 | 27 | inactive | Not Active | inactive | –
